# In ChEMBL document CHEMBL4196064, “Identification of Pyrazolo[3,4-e][1,4]thiazepin based CYP51 inhibitors as potential Chagas disease therapeutic alternative: In vitro and in vivo evaluation, binding mode prediction and SAR exploration” (Eur J Med Chem, 2018):
# Activity calls are given as the source filed them. No cut-off for these calls is given here.
# Tests used:
# Trypanosoma cruzi [1] = assay: Antitrypanosomal activity against bloodstream trypomastigote stage of Trypanosoma cruzi Y infected in Swiss Webster mouse assessed as reduction in parasitemia at 10 mg/kg, ip administered daily on day 5 to 9 post infection relative to control; format: functional; set-up: scale not given: the % may be the effect or the level left
# Outline: (§1)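 Male Swiss Webster mice (18–20 g) infected i.p. with 10^4 Y strain bloodstream trypomastigotes. Treatment given days 5–9 post infection: test compound i.p. 5–20 mg/kg/day (0.1 mL, DMSO then 20% Trappsol) or Bz 100 mg/kg/day p.o. (3% Tween 80 in water). Controls infected, vehicle only. Parasitemia counted by Pizzi-Brener in 5 µL tail blood; mortality checked daily to 30 days post treatment.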
# [2] = molecular target: Sterol 14-alpha demethylase (Trypanosoma cruzi (strain CL Brener)) (UniProt Q7Z1V1); assay: Inhibition of recombinant Trypanosoma cruzi Tulahuen CYP51 expressed in Escherichia coli JM109 cell membranes assessed as residual activity at 3.3 uM by fluorescence based analysis (reference value: 95%)
# Trypanosoma cruzi [3] = assay: Antitrypanosomal activity against bloodstream trypomastigote stage of Trypanosoma cruzi Y infected in Swiss Webster mouse assessed as reduction in parasitemia at 20 mg/kg, ip administered daily on day 5 to 9 post infection relative to control; format: functional; set-up: scale not given: the % may be the effect or the level left; outline: as §1
# [4] = Acute toxicity in ip dosed Swiss Webster mouse measured 48 hrs post dose; format: organism-based; details: in vivo
# Outline: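 Female Swiss Webster mice (20 to 23 g) injected intraperitoneally with increasing doses up to 200 mg/kg, n = 2 mice per assay, two assays. Animals inspected for toxic and subtoxic signs under OECD guidelines; NOAEL determined 48 h after injection. Vehicle: DMSO then Trappsol, in vivo vehicle not above 20 %.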
# Trypanosoma cruzi [5] = assay: Antitrypanosomal activity against bloodstream trypomastigote stage of Trypanosoma cruzi Y measured after 24 hrs by light microscopic analysis; format: functional, organism-based
# Outline: (§2)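 Y strain bloodstream trypomastigotes from heart puncture of infected mice, at 5x10⁶/mL in RPMI 1640 with 5% FBS. Incubated at 37℃ with 0–50 µM for 2 or 24 h. […] Mean ± SD.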
# [6] = molecular target: Sterol 14-alpha demethylase (Trypanosoma cruzi (strain CL Brener)) (UniProt Q7Z1V1); assay: Inhibition of recombinant Trypanosoma cruzi Tulahuen CYP51 expressed in Escherichia coli JM109 cell membranes assessed as residual activity at 0.033 uM by fluorescence based analysis (reference value: 95%)
# Trypanosoma cruzi [7] = assay: Trypanocidal activity against Trypanosoma cruzi Sylvio X10/7 intracellular amastigotes forms measured every 24 hrs for 96 hrs by time-kill assay; format: functional
# [8] = molecular target: Sterol 14-alpha demethylase (Trypanosoma cruzi (strain CL Brener)) (UniProt Q7Z1V1); assay: Inhibition of recombinant Trypanosoma cruzi Tulahuen CYP51 expressed in Escherichia coli JM109 cell membranes assessed as residual activity at 1 uM by fluorescence based analysis (reference value: 95%)
# [9] = molecular target: Sterol 14-alpha demethylase (Trypanosoma cruzi (strain CL Brener)) (UniProt Q7Z1V1); assay: Inhibition of recombinant Trypanosoma cruzi Tulahuen CYP51 expressed in Escherichia coli JM109 cell membranes assessed as residual activity at 0.33 uM by fluorescence based analysis (reference value: 95%)
# [10] = molecular target: Sterol 14-alpha demethylase (Trypanosoma cruzi (strain CL Brener), UniProt Q7Z1V1); assay: Inhibition of recombinant Trypanosoma cruzi Tulahuen CYP51 expressed in Escherichia coli JM109 cell membranes assessed as […] by fluorescence based analysis
# Trypanosoma cruzi [11] = assay: Trypanocidal activity against Trypanosoma cruzi Sylvio X10/7 intracellular amastigotes forms assessed as inhibition of maximum parasite growth measured every 24 hrs for 96 hrs by time-kill assay relative to control; format: functional
# Trypanosoma cruzi [12] = assay: Antitrypanosomal activity against Trypanosoma cruzi Tulahuen trypomastigote forms infected in mouse L929 cells assessed as reduction in parasite load after 96 hrs by beta-galactosidase reporter gene assay; format: functional, organism-based; details: L929, 96 h
# Outline: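 L929 cells infected 2 h with tissue culture-derived Tulahuen β-galactosidase trypomastigotes (10:1 parasite/host cell), rinsed with saline, and left 48 h at 37℃. Increasing non-toxic concentrations applied for 96 h. Absorbance read at 570 nm, % growth inhibition versus untreated cells, EC50 derived; mean ± SD. DMSO not above 0.6 %.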
# Trypanosoma cruzi [13] = assay: Antitrypanosomal activity against bloodstream trypomastigote stage of Trypanosoma cruzi Y infected in Swiss Webster mouse assessed as increase in mouse survival at 5 to 20 mg/kg, ip administered daily on day 5 to 9 measured daily until 30 days post dose relative to control; format: functional, organism-based; outline: as §1
# Trypanosoma cruzi [14] = assay: Antitrypanosomal activity against bloodstream trypomastigote stage of Trypanosoma cruzi Y infected in Swiss Webster mouse assessed as reduction in parasitemia at 5 mg/kg, ip administered daily on day 5 to 9 post infection relative to control; format: functional; set-up: scale not given: the % may be the effect or the level left; outline: as §1
# Trypanosoma cruzi [15] = assay: Antitrypanosomal activity against bloodstream trypomastigote stage of Trypanosoma cruzi Y measured after 2 hrs by light microscopic analysis; format: functional, organism-based; outline: as §2
# [16] = molecular target: Sterol 14-alpha demethylase (Trypanosoma cruzi (strain CL Brener)) (UniProt Q7Z1V1); assay: Inhibition of recombinant Trypanosoma cruzi Tulahuen CYP51 expressed in Escherichia coli JM109 cell membranes assessed as residual activity at 10 uM by fluorescence based analysis (reference value: 95%)
# [17] = molecular target: Sterol 14-alpha demethylase (Trypanosoma cruzi (strain CL Brener)) (UniProt Q7Z1V1); assay: Inhibition of recombinant Trypanosoma cruzi Tulahuen CYP51 expressed in Escherichia coli JM109 cell membranes assessed as residual activity at 0.1 uM by fluorescence based analysis (reference value: 95%)
# [18] = molecular target: Sterol 14-alpha demethylase (Trypanosoma cruzi (strain CL Brener)) (UniProt Q7Z1V1); assay: Inhibition of recombinant Trypanosoma cruzi Tulahuen CYP51 expressed in Escherichia coli JM109 cell membranes assessed as residual activity at 0.01 uM by fluorescence based analysis (reference value: 95%)
# [19] = molecular target: Sterol 14-alpha demethylase (Trypanosoma cruzi (strain CL Brener)) (UniProt Q7Z1V1); assay: Potency index, ratio of fluconazole IC50 to compound IC50 for recombinant Trypanosoma cruzi Tulahuen CYP51
# Trypanosoma cruzi [20] = assay: Antitrypanosomal activity against Trypanosoma cruzi Sylvio X10/7 intracellular amastigotes forms assessed as reduction in number of amastigotes per host cell measured every 24 hrs for 96 hrs by time-kill assay; format: functional, organism-based
# Trypanosoma cruzi [21] = assay: Antitrypanosomal activity against bloodstream trypomastigote stage of Trypanosoma cruzi Y infected in Swiss Webster mouse assessed as reduction in parasitemia at 100 mg/kg, po administered daily measured at day 8 post infection; format: functional, organism-based
# [22] = Cytotoxicity against mouse L929 cells assessed as reduction in cell viability after 96 hrs by Alamarblue assay; format: cell-based; details: read-out: LC50
# Outline: (§3)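 L929 fibroblasts (4x10^3 cells/well) in RPMI 1640 with 10% FBS, incubated at 37°C with increasing concentrations for 96 h. Viability was read with AlamarBlue (6 h incubation, absorbance at 600 nm) and confirmed by light microscopy.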
# Trypanosoma cruzi [23] = assay: Antitrypanosomal activity against bloodstream trypomastigote stage of Trypanosoma cruzi Y infected in Swiss Webster mouse assessed as mouse survival at 100 mg/kg, po administered daily on day 5 to 9 measured daily until 30 days post dose relative to control; format: functional
# Outline: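 Male Swiss Webster mice (18-20 g) were infected i.p. with 10^4 Y-strain bloodstream trypomastigotes. Benznidazole was given in sterile water with 3% Tween 80, 0.1 mL p.o. daily from 5 to 9 dpi. Mice were checked daily for mortality until 30 days post treatment, and the result was expressed as percentage cumulative mortality.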
# [24] = Cytotoxicity against mouse L929 cells assessed as reduction in cell viability after 96 hrs by light microscopic analysis; format: cell-based; details: read-out: LC50; outline: as §3
# [25] = Selectivity index, ratio of LC50 for Swiss Webster mouse cardiac cells by prestoblue assay to EC50 for bloodstream trypomastigote stage of Trypanosoma cruzi Y measured after 24 hrs; format: toxicity; details: read-out: Selectivity Index
# Outline: (§4)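 The ratio is cardiac-cell LC50 (24 h) over the 24 h EC50 against Y-strain bloodstream trypomastigotes. Trypomastigotes (5x10^6/mL) were exposed to 0-50 µM at 37°C in RPMI with 5% FBS. Surviving parasites were counted in a Neubauer chamber, and the EC50 is the concentration halving the parasite number.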
# [26] = Cytotoxicity against Swiss Webster mouse cardiac cells assessed as reduction in cell viability after 24 hrs by light microscopic analysis; format: cell-based, Cardiac Muscle Cell; details: read-out: LC50
# Outline: (§5)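 Primary cardiac cells from Swiss Webster mouse embryos, cultured at 37°C in DMEM with 5% FBS, CaCl2, glutamine and chick embryo extract. Uninfected cultures were exposed to increasing concentrations for 24 h. Viability was read with PrestoBlue (5 h incubation, absorbance at 570 nm) and checked by light microscopy for morphology.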
# [27] = Selectivity index, ratio of LC50 for mouse L929 cells by light microscopic analysis to EC50 for Trypanosoma cruzi Tulahuen trypomastigote forms; format: toxicity; details: read-out: Selectivity Index
# Trypanosoma cruzi [28] = assay: Antitrypanosomal activity against bloodstream trypomastigote stage of Trypanosoma cruzi Y infected in Swiss Webster mouse assessed as reduction in parasitemia at 100 mg/kg, po administered daily on day 5 to 9 post infection relative to control; format: functional; set-up: scale not given: the % may be the effect or the level left; outline: as §1
# [29] = Selectivity index, ratio of LC50 for Swiss Webster mouse cardiac cells by light microscopic analysis to EC50 for bloodstream trypomastigote stage of Trypanosoma cruzi Y measured after 24 hrs; format: toxicity; details: read-out: Selectivity Index; outline: as §4
# Trypanosoma cruzi [30] = assay: Antitrypanosomal activity against Trypanosoma cruzi Tulahuen trypomastigote forms infected in mouse L929 cells assessed as reduction in infection level at 10 to 12 uM after 96 hrs by beta-galactosidase reporter gene assay relative to control; format: functional; set-up: scale not given: the % may be the effect or the level left
# Outline: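 L929 cells infected 2 h with tissue culture-derived β-galactosidase-expressing Tulahuen trypomastigotes at 10:1 parasite/host cell ratio, rinsed, and held 48 h at 37℃. Single fixed concentration (10-12 µM) then applied, 96 h. Absorbance read at 570 nm; growth inhibition expressed relative to untreated cells. DMSO not above 0.6 %.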
# [31] = Cytotoxicity against Swiss Webster mouse cardiac cells assessed as reduction in cell viability after 24 hrs by prestoblue assay; format: cell-based, Cardiac Muscle Cell; details: read-out: LC50; outline: as §5
# [32] = Selectivity index, ratio of LC50 for mouse L929 cells by Alamarblue assay to EC50 for Trypanosoma cruzi Tulahuen trypomastigote forms; format: toxicity; details: read-out: Selectivity Index
# Sterol 14-alpha demethylase (Trypanosoma cruzi (strain CL Brener)), sequence (Q7Z1V1 whole entry, looked up): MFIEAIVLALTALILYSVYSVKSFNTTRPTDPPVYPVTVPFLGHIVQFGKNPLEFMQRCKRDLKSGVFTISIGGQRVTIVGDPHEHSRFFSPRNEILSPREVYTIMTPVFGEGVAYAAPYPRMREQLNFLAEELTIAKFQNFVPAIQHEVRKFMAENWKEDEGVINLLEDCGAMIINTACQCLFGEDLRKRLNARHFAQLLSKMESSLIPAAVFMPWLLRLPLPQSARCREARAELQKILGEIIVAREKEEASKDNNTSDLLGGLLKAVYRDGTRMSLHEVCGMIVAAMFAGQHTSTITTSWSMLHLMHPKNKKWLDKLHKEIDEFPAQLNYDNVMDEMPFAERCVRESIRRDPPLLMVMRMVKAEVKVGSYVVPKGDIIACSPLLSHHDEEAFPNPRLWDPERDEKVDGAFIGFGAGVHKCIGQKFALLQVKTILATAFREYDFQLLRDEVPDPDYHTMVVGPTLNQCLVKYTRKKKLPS
# Sterol 14-alpha demethylase, sequence (Q7Z1V1 whole entry): as the sequence (Q7Z1V1 whole entry, looked up) above
structure (smiles),measurement,setting,value
Cc1n[nH]c2c1[C@@H](c1ccc(OCc3ccccc3Cl)cc1)S[C@@H](C)C(=O)N2,Activity,Trypanosoma cruzi [1],38%
same,Activity,[2],1.2%
same,Activity,Trypanosoma cruzi [3],43%
same,NOAEL at 48 h,[4],> 50 mg/kg
same,EC50,Trypanosoma cruzi [5],4 µM
same,Activity,[6],75.8%
same,MIC,Trypanosoma cruzi [7],17 µM
same,Activity,[8],5.4%
same,Activity,[9],0%
same,IC50,[10],0.1 µM
same,Imax,Trypanosoma cruzi [11],94%
same,EC50,Trypanosoma cruzi [12],3.86 µM
same,Activity,Trypanosoma cruzi [13],inactive
same,Activity,Trypanosoma cruzi [14],30%
same,EC50,Trypanosoma cruzi [15],> 10 µM
same,Activity,[16],0%
same,Activity,[17],49.5%
same,Activity,[18],89.9%
same,Ratio IC50,[19],8
same,EC50,Trypanosoma cruzi [20],0.4 µM
O=C(Cn1ccnc1[N+](=O)[O-])NCc1ccccc1 [BENZNIDAZOLE],Activity,Trypanosoma cruzi [21],Active
same,CC50 at 96 h,[22],> 200 µM
same,survival at 100 mg/kg,Trypanosoma cruzi [23],100%
same,EC50,Trypanosoma cruzi [5],6.02 to 16.9 µM
same,CC50 at 96 h,[24],> 200 µM
same,selectivity ratio at 24 h,[25],> 12
same,CC50 at 24 h,[26],> 200 µM
same,EC50,Trypanosoma cruzi [12],2.63 to 3.79 µM
same,selectivity ratio,[27],> 53
same,EC50,Trypanosoma cruzi [15],10 to 50 µM
same,Activity,Trypanosoma cruzi [28],100%
same,selectivity ratio at 24 h,[29],> 12
same,Activity,Trypanosoma cruzi [30],89.3%
same,CC50 at 24 h,[31],> 200 µM
same,selectivity ratio,[32],> 53
